Counter-ions that a name gives are not always drawn. Active and inactive are the calls of the source. The calls are words filed in the database; no cut-off is given here.
Key:
[1] = Antiplatelet aggregation activity in rabbit platelets assessed as inhibition of arachidonic acid-induced platelet aggregation incubated for 5 mins prior to arachidonic acid-challenge measured within 5 mins by Born's turbidimetric analysis; type: functional, cell-based; conditions: Oryctolagus cuniculus
How it was run: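 Rabbit citrated PRP was adjusted to 400−450 × 10⁹ platelets/L and preincubated for 5 min at 37 °C with vehicle DMSO or compound at 0.1−1.6 mM (at least five concentrations). Aggregation was induced with arachidonic acid (0.33 mM, per the methods text). Maximum aggregation rate was recorded over 5 min by Born's turbidimetry, and IC₅₀ was derived from inhibition versus vehicle (mean ± SD).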

[2] = Antiplatelet aggregation activity in rabbit platelets assessed as inhibition of ADP-induced platelet aggregation incubated for 5 mins prior to ADP-challenge measured within 5 mins by Born's turbidimetric analysis; type: functional, cell-based; conditions: Oryctolagus cuniculus
Mus musculus = test: Antithrombotic activity in Swiss ICR mouse assessed as inhibition of collagen/adrenaline-induced acute systemic vascular thromboembolism at 160 mg/kg, po administered for 7 days prior to collagen/adrenaline-challenge measured up to 15 mins relative to control; type: functional, organism-based; parameters: dose 160 mg/kg
How it was run: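 Male Swiss ICR mice (30−35 g), n = 15 per group, dosed by gavage daily for 7 days in DMSO vehicle. Two hours after the last dose, mice received collagen (0.21 mg/kg) plus adrenaline (44.5 μg/kg) iv. Survival was monitored for 15 min and reported as % surviving.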

[3] = Antiplatelet aggregation activity in rabbit platelets assessed as inhibition of ADP-induced platelet aggregation at 1 mM incubated for 5 mins prior to ADP-challenge measured within 5 mins by Born's turbidimetric analysis relative to control; type: functional; conditions: Oryctolagus cuniculus
How it was run: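 Rabbit carotid blood was citrated (3.8%, 9:1). PRP was adjusted with PPP to 400−450 × 10⁹ platelets/L. PRP was preincubated with compound or DMSO for 5 min at 37 °C, then aggregation was induced with ADP at 10 μM. Maximum aggregation rate was recorded over 5 min using Born's turbidimetry. Inhibition % was calculated versus vehicle; n = 6, mean ± SD.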

Row | SMILES | IC50 [1] [µM] | IC50 [2] [µM] | Activity (Mus musculus) | inhibition at 1000 µM [3] [%]
1 | CC(=O)Oc1ccccc1C(=O)O [ASPIRIN] | 140 |  | Active | 
2 | CCCC[C@H](OC(=O)CN1CCN(C)CC1)c1ccccc1C(=O)O[C@H]1CO[C@H]2[C@@H]1OC[C@H]2O |  |  |  | 6.94
3 | CCCC[C@H](OC(=O)CN1CCOCC1)c1ccccc1C(=O)O[C@H]1CO[C@H]2[C@@H]1OC[C@H]2OC(=O)c1ccccc1[C@H](CCCC)OC(=O)CN1CCOCC1 | 320 | 450 |  | 
4 | Clc1ccccc1CN1CCc2sccc2C1 [TICLOPIDINE HYDROCHLORIDE] |  | 360 |  | 
5 | CCCC[C@H](OC(C)=O)c1ccccc1C(=O)O[C@H]1CO[C@H]2[C@@H]1OC[C@H]2OC(=O)c1ccccc1[C@H](CCCC)OC(C)=O | 210 | 330 |  | 
6 | O[C@@H]1CO[C@H]2[C@@H]1OC[C@@H]2O [ISOSORBIDE] | 1680 | 1350 |  | 6.94
7 | CCCC[C@H](OC(=O)CN1CCN(C)CC1)c1ccccc1C(=O)O[C@@H]1CO[C@H]2[C@@H]1OC[C@@H]2O[N+](=O)[O-] |  |  |  | 6.94
8 | CCCC[C@@H](OC(C)=O)c1ccccc1C(=O)O[C@H]1CO[C@H]2[C@@H]1OC[C@H]2OC(=O)c1ccccc1[C@@H](CCCC)OC(C)=O | 570 | 710 |  | 
9 | CCCC[C@H](OC(=O)CN1CCN(C)CC1)c1ccccc1C(=O)O[C@H]1CO[C@H]2[C@@H]1OC[C@H]2O[N+](=O)[O-] |  |  |  | 6.94
10 | CCCC[C@H](OC(=O)CN1CCN(C)CC1)c1ccccc1C(=O)O[C@@H]1CO[C@H]2[C@@H]1OC[C@@H]2O |  |  |  | 6.94
11 | CCCC[C@H](OC(=O)CN1CCN(C)CC1)c1ccccc1C(=O)O |  |  |  | 6.94

Continued, in another order:

Row | IC50 [1] [µM] | IC50 [2] [µM] | SMILES | Activity (Mus musculus) | inhibition at 1000 µM [3] [%]
12 | 270 | 360 | CCCC[C@@H](OC(=O)CN1CCN(C)CC1)c1ccccc1C(=O)O[C@H]1CO[C@H]2[C@@H]1OC[C@H]2OC(=O)c1ccccc1[C@@H](CCCC)OC(=O)CN1CCN(C)CC1 |  | 
13 | 800 | 940 | CCCC[C@@H](OC(=O)CN1CCOCC1)c1ccccc1C(=O)O[C@H]1CO[C@H]2[C@@H]1OC[C@H]2OC(=O)c1ccccc1[C@@H](CCCC)OC(=O)CN1CCOCC1 |  | 
14 | 640 | 800 | CCCC[C@H](OC(=O)CN1CCCC1)c1ccccc1C(=O)O[C@H]1CO[C@H]2[C@@H]1OC[C@H]2OC(=O)c1ccccc1[C@H](CCCC)OC(=O)CN1CCCC1 |  | 
15 | 910 | 1000 | CCCC[C@@H](OC(=O)CN1CCCC1)c1ccccc1C(=O)O[C@H]1CO[C@H]2[C@@H]1OC[C@H]2OC(=O)c1ccccc1[C@@H](CCCC)OC(=O)CN1CCCC1 |  | 
16 | 360 | 490 | CCCC[C@H](OC(=O)CN1CCN(CCO)CC1)c1ccccc1C(=O)O[C@H]1CO[C@H]2[C@@H]1OC[C@H]2OC(=O)c1ccccc1[C@H](CCCC)OC(=O)CN1CCN(CCO)CC1 |  | 
17 | 630 | 750 | CCCC[C@@H](OC(=O)CN1CCN(CCO)CC1)c1ccccc1C(=O)O[C@H]1CO[C@H]2[C@@H]1OC[C@H]2OC(=O)c1ccccc1[C@@H](CCCC)OC(=O)CN1CCN(CCO)CC1 |  | 
